Assay results published in ChEMBL document CHEMBL4033712, “Synthesis and biological evaluation of new C-12(α/β)-(N-) sulfamoyl-phenylamino-14-deoxy-andrographolide derivatives as potent anti-cancer agents” (Bioorg Med Chem Lett, 2017).

What was measured:
Format in all cases: functional
SNB-19 [1] = assay: Anticancer activity against human SNB19 cells assessed as cell growth at 10 uM after 48 hrs by sulforhodamine B assay relative to control; settings: SNB-19, 48 h, read-out: Activity
In short: (§1)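 Single-dose NCI-60 panel screen: compound added at 10 µM and the culture incubated 48 h. The end point was read by protein staining with sulforhodamine B. The value is percent growth of treated cells relative to untreated control cells, reported as a mean graph across the panel.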

A498 = assay: Growth inhibition of human A498 cells incubated for 48 hrs by sulforhodamine B assay; settings: A498, 48 h
In short: (§2)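 NCI-60 five-dose screen at 0.01, 0.1, 1, 10 and 100 µM, 48 h incubation, sulforhodamine B end point. GI50 (50% decrease in net growth), TGI (total growth inhibition) and LC50 (net 50% loss of initial cells) taken from log concentration versus % growth inhibition curves.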

OVCAR-4 = assay: Growth inhibition of human OVCAR4 cells incubated for 48 hrs by sulforhodamine B assay; settings: OVCAR-4, 48 h; in short: as §2
COLO 205 = assay: Growth inhibition of human COLO205 cells incubated for 48 hrs by sulforhodamine B assay; settings: COLO 205, 48 h; in short: as §2
BT-549 = assay: Growth inhibition of human BT549 cells incubated for 48 hrs by sulforhodamine B assay; settings: BT-549, 48 h; in short: as §2
SF-268 = assay: Growth inhibition of human SF268 cells incubated for 48 hrs by sulforhodamine B assay; settings: SF-268, 48 h
In short: (§3)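 NCI 60 human tumour cell line panel, five-dose study at 0.01, 0.1, 1, 10 and 100 µM, 48 h incubation. Sulforhodamine B protein-binding dye end point. GI50 (50% decrease in net cell growth), TGI (total growth inhibition) and LC50 (net 50% loss of initial cells) read from log concentration versus % growth inhibition curves.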

786-0 = assay: Growth inhibition of human 786-0 cells incubated for 48 hrs by sulforhodamine B assay; settings: 786-0, 48 h; in short: as §2
KM12 = assay: Growth inhibition of human KM12 cells incubated for 48 hrs by sulforhodamine B assay; settings: KM12, 48 h; in short: as §2
OVCAR-8 = assay: Growth inhibition of human OVCAR8 cells incubated for 48 hrs by sulforhodamine B assay; settings: OVCAR-8, 48 h; in short: as §2
MDA-MB-231 = assay: Growth inhibition of human MDA-MB-231 cells incubated for 48 hrs by sulforhodamine B assay; settings: MDA-MB-231, 48 h; in short: as §2
SF-539 = assay: Anticancer activity against human SF539 cells assessed as cell growth at 10 uM after 48 hrs by sulforhodamine B assay relative to control; settings: SF-539, 48 h, read-out: Activity; in short: as §1
PC-3 = assay: Growth inhibition of human PC3 cells incubated for 48 hrs by sulforhodamine B assay; settings: PC-3, 48 h; in short: as §2
TK-10 = assay: Growth inhibition of human TK10 cells incubated for 48 hrs by sulforhodamine B assay; settings: TK-10, 48 h; in short: as §3
Hs-578T = assay: Growth inhibition of human Hs 578T cells incubated for 48 hrs by sulforhodamine B assay; in short: as §2
RXF 393 = assay: Growth inhibition of human RXF393 cells incubated for 48 hrs by sulforhodamine B assay; settings: RXF 393, 48 h; in short: as §3
M14 = assay: Growth inhibition of human M14 cells incubated for 48 hrs by sulforhodamine B assay; settings: M14, 48 h; in short: as §2
EKVX = assay: Growth inhibition of human EKVX cells incubated for 48 hrs by sulforhodamine B assay; in short: as §2
NCI-H23 = assay: Growth inhibition of human NCI-H23 cells incubated for 48 hrs by sulforhodamine B assay; settings: NCI-H23, 48 h; in short: as §2
NCI-H322M = assay: Growth inhibition of human NCI-H322M cells incubated for 48 hrs by sulforhodamine B assay; in short: as §2
ACHN = assay: Growth inhibition of human ACHN cells incubated for 48 hrs by sulforhodamine B assay; in short: as §2
IGROV-1 = assay: Growth inhibition of human IGROV1 cells incubated for 48 hrs by sulforhodamine B assay; settings: IGROV-1, 48 h; in short: as §2
SNB-19 [2] = assay: Growth inhibition of human SNB19 cells incubated for 48 hrs by sulforhodamine B assay; settings: SNB-19, 48 h; in short: as §3
SK-MEL-5 = assay: Growth inhibition of human SK-MEL-5 cells incubated for 48 hrs by sulforhodamine B assay; settings: SK-MEL-5, 48 h; in short: as §3
SNB-75 = assay: Growth inhibition of human SNB75 cells incubated for 48 hrs by sulforhodamine B assay; settings: SNB-75, 48 h; in short: as §3
HOP-92 = assay: Anticancer activity against human HOP92 cells assessed as cell growth at 10 uM after 48 hrs by sulforhodamine B assay relative to control; settings: HOP-92, 48 h, read-out: Activity; in short: as §1
SN12C = assay: Growth inhibition of human SN12C cells incubated for 48 hrs by sulforhodamine B assay; in short: as §3
MDA-MB-468 = assay: Growth inhibition of human MDA-MB-468 cells incubated for 48 hrs by sulforhodamine B assay; settings: MDA-MB-468, 48 h; in short: as §2
HCT-15 = assay: Growth inhibition of human HCT15 cells incubated for 48 hrs by sulforhodamine B assay; settings: HCT-15, 48 h; in short: as §2
HT-29 = assay: Growth inhibition of human HT-29 cells incubated for 48 hrs by sulforhodamine B assay; settings: HT-29, 48 h; in short: as §2
[3] = read-out: LC50 (the source's name)

C=C1CC[C@@H]2[C@](C)(COC(C)=O)[C@H](OC(C)=O)CC[C@@]2(C)[C@H]1CC(Nc1ccc(S(=O)(=O)Nc2nccs2)cc1)C1=CCOC1=O (stereo partly specified)
growth at 10 µM (SNB-19 [1]): 49.1%
GI50 (A498): 18.2 µM
LC50 (concentration giving net 50% loss of initial cells) (A498): 58.5 µM
TGI (A498): 32.6 µM
GI50 (OVCAR-4): 4.53 µM
LC50 (OVCAR-4): 43.9 µM
TGI (OVCAR-4): 17.7 µM
GI50 (COLO 205): 3.14 µM
TGI (COLO 205): 10.5 µM
CC50 (COLO 205; [3]): 48.9 µM
GI50 (BT-549): 2.43 µM
TGI (BT-549): 6.5 µM
CC50 (BT-549; [3]): 23.1 µM
GI50 (SF-268): 11.3 µM
TGI (SF-268): 25.9 µM
CC50 (SF-268; [3]): 59.1 µM
GI50 (786-0): 2.54 µM
LC50 (concentration giving net 50% loss of initial cells) (786-0): 23.6 µM
TGI (786-0): 6.74 µM
GI50 (KM12): 7.57 µM
TGI (KM12): 21.7 µM
CC50 (KM12; [3]): 53.3 µM
GI50 (OVCAR-8): 3.14 µM
TGI (OVCAR-8): 10.8 µM
CC50 (OVCAR-8; [3]): 47.7 µM
GI50 (MDA-MB-231): 3.3 µM
LC50 (concentration giving net 50% loss of initial cells) (MDA-MB-231): 37.6 µM
TGI (MDA-MB-231): 8.25 µM
growth at 10 µM (SF-539): -67.1%
GI50 (PC-3): 7.74 µM
TGI (PC-3): 21.5 µM
CC50 (PC-3; [3]): 52.2 µM
GI50 (TK-10): 9.45 µM
TGI (TK-10): 21.2 µM
CC50 (TK-10; [3]): 46.1 µM
GI50 (Hs-578T): 10.8 µM
LC50 (Hs-578T): > 100 µM
TGI (Hs-578T): 60.4 µM
GI50 (RXF 393): 2.36 µM
TGI (RXF 393): 4.74 µM
CC50 (RXF 393; [3]): 9.53 µM
GI50 (M14): 2.83 µM
TGI (M14): 10.5 µM
CC50 (M14; [3]): 42.2 µM
GI50 (EKVX): 14 µM
TGI (EKVX): 27 µM
CC50 (EKVX; [3]): 52 µM
GI50 (NCI-H23): 10 µM
TGI (NCI-H23): 24.8 µM
CC50 (NCI-H23; [3]): 61.6 µM
GI50 (NCI-H322M): 12 µM
TGI (NCI-H322M): 24.9 µM
CC50 (NCI-H322M; [3]): 51.6 µM
GI50 (ACHN): 5.99 µM
TGI (ACHN): 18.9 µM
CC50 (ACHN; [3]): 45 µM
GI50 (IGROV-1): 4.54 µM
TGI (IGROV-1): 17.1 µM
CC50 (IGROV-1; [3]): 47.5 µM
GI50 (SNB-19 [2]): 4.36 µM
TGI (SNB-19 [2]): 16.1 µM
CC50 (SNB-19 [2]; [3]): 46 µM
GI50 (SK-MEL-5): 4.79 µM
TGI (SK-MEL-5): 17.1 µM
CC50 (SK-MEL-5; [3]): 41.3 µM
GI50 (SNB-75): 2.83 µM
TGI (SNB-75): 15.6 µM
CC50 (SNB-75; [3]): 39.5 µM
growth at 10 µM (HOP-92): 54%
GI50 (SN12C): 1.87 µM
TGI (SN12C): 4.39 µM
CC50 (SN12C; [3]): 14.3 µM
GI50 (MDA-MB-468): 1.83 µM
TGI (MDA-MB-468): 4.43 µM
CC50 (MDA-MB-468; [3]): 14.1 µM
GI50 (HCT-15): 1.73 µM
TGI (HCT-15): 4.12 µM
CC50 (HCT-15; [3]): 9.84 µM
GI50 (HT-29): 2.17 µM
TGI (HT-29): 4.7 µM
CC50 (HT-29; [3]): 15.8 µM
